Experimental data taken from ChEMBL document CHEMBL3804761, “Synthesis of a stable and orally bioavailable englerin analogue” (Bioorg Med Chem Lett, 2016).

Key:
Type in all cases: functional
SK-MEL-5 = experiment: Growth inhibition of human SK-MEL-5 cells assessed as cell growth at 10 uM incubated for 48 hrs by sulforhodamine B assay relative to control; conditions: SK-MEL-5, 48 h, read-out: Activity
Outline: (§1)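 Run in the standard NCI 60-cell-line screen. Cells were exposed to drug for two days, and the read-out was sulforhodamine B staining. Compound was tested at a single final concentration of 10 µM in every line, and results are reported as growth percent.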

NCI-H522 = experiment: Growth inhibition of human NCI-H522 cells assessed as cell growth at 10 uM incubated for 48 hrs by sulforhodamine B assay relative to control; conditions: NCI-H522, 48 h, read-out: Activity; outline: as §1
MCF7 [1] = experiment: Growth inhibition of human MCF7 cells assessed as cell growth at 10 uM incubated for 48 hrs by sulforhodamine B assay relative to control; conditions: MCF7, 48 h, read-out: Activity; outline: as §1
NCI/ADR-RES = experiment: Growth inhibition of human NCI/ADR-RES cells assessed as cell growth at 10 uM incubated for 48 hrs by sulforhodamine B assay relative to control; conditions: read-out: Activity; outline: as §1
A549 = experiment: Growth inhibition of human A549/ATCC cells assessed as cell growth at 10 uM incubated for 48 hrs by sulforhodamine B assay relative to control; conditions: A549, 48 h, read-out: Activity; outline: as §1
[2] = Growth inhibition of human PC3 cells assessed as cell growth at 10 uM incubated for 48 hrs by sulforhodamine B assay relative to control; conditions: PC-3, 48 h, read-out: Activity; outline: as §1
K562 = experiment: Growth inhibition of human K562 cells assessed as cell growth at 10 uM incubated for 48 hrs by sulforhodamine B assay relative to control; conditions: K562, 48 h, read-out: Activity; outline: as §1
ACHN [3] = experiment: Growth inhibition of human ACHN cells assessed as cell growth at 10 uM incubated for 48 hrs by sulforhodamine B assay relative to control; conditions: read-out: Activity; outline: as §1
[4] = Growth inhibition of human HCT15 cells assessed as cell growth at 10 uM incubated for 48 hrs by sulforhodamine B assay relative to control; conditions: HCT-15, 48 h, read-out: Activity; outline: as §1
[5] = Growth inhibition of human Caki1 cells assessed as cell growth at 10 uM incubated for 48 hrs by sulforhodamine B assay relative to control; conditions: CAKI-1, 48 h, read-out: Activity; outline: as §1
786-0 = experiment: Growth inhibition of human 786-0 cells assessed as cell growth at 10 uM incubated for 48 hrs by sulforhodamine B assay relative to control; conditions: 786-0, 48 h, read-out: Activity; outline: as §1
[6] = Growth inhibition of human SNB75 cells assessed as cell growth at 10 uM incubated for 48 hrs by sulforhodamine B assay relative to control; conditions: SNB-75, 48 h, read-out: Activity; outline: as §1
[7] = Growth inhibition of human COLO205 cells assessed as cell growth at 10 uM incubated for 48 hrs by sulforhodamine B assay relative to control; conditions: COLO 205, 48 h, read-out: Activity; outline: as §1
[8] = Growth inhibition of human BT549 cells assessed as cell growth at 10 uM incubated for 48 hrs by sulforhodamine B assay relative to control; conditions: BT-549, 48 h, read-out: Activity; outline: as §1
[9] = Growth inhibition of human IGROV1 cells assessed as cell growth at 10 uM incubated for 48 hrs by sulforhodamine B assay relative to control; conditions: IGROV-1, 48 h, read-out: Activity; outline: as §1
KM12 = experiment: Growth inhibition of human KM12 cells assessed as cell growth at 10 uM incubated for 48 hrs by sulforhodamine B assay relative to control; conditions: KM12, 48 h, read-out: Activity; outline: as §1
MDA-MB-435 = experiment: Growth inhibition of human MDA-MB-435 cells incubated for 48 hrs by sulforhodamine B assay; conditions: MDA-MB-435, 48 h
Outline: (§2)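 NCI 60-cell-line panel, standard protocol. Cells exposed to compound for two days, growth read by sulforhodamine B staining. Tested at five 10-fold dilutions, top concentration 100 µM, to give dose-response curves.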

[10] = Growth inhibition of human LOXIMVI cells incubated for 48 hrs by sulforhodamine B assay; conditions: LOX IMVI; outline: as §2
MCF7 [11] = experiment: Growth inhibition of human MCF7 cells incubated for 48 hrs by sulforhodamine B assay; conditions: MCF7, 48 h; outline: as §2
MDA-MB-468 = experiment: Growth inhibition of human MDA-MB-468 cells assessed as cell growth at 10 uM incubated for 48 hrs by sulforhodamine B assay relative to control; conditions: MDA-MB-468, 48 h, read-out: Activity; outline: as §1
[12] = Growth inhibition of human OVCAR4 cells incubated for 48 hrs by sulforhodamine B assay; conditions: OVCAR-4, 48 h; outline: as §2
MDA-MB-231 = experiment: Growth inhibition of human MDA-MB-231 cells incubated for 48 hrs by sulforhodamine B assay; conditions: MDA-MB-231, 48 h; outline: as §2
[13] = Growth inhibition of human OVCAR5 cells incubated for 48 hrs by sulforhodamine B assay; conditions: OVCAR-5, 48 h; outline: as §2
U-251 = experiment: Growth inhibition of human U251 cells incubated for 48 hrs by sulforhodamine B assay; conditions: U-251, 48 h
Outline: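 Tested in the standard NCI 60-cell-line protocol with two-day drug exposure and a sulforhodamine B endpoint. Compounds were first screened at a single final concentration of 10 µM, reported as growth percent. They were then run as five 10-fold dilutions starting from a high concentration of 100 µM to give dose-response curves.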

[14] = Growth inhibition of human HOP62 cells incubated for 48 hrs by sulforhodamine B assay; conditions: HOP-62, 48 h; outline: as §2
ACHN [15] = experiment: Growth inhibition of human ACHN cells incubated for 48 hrs by sulforhodamine B assay; outline: as §2
SK-MEL-2 = experiment: Growth inhibition of human SK-MEL-2 cells incubated for 48 hrs by sulforhodamine B assay; conditions: SK-MEL-2, 48 h; outline: as §2
[16] = Growth inhibition of human RXF393 cells incubated for 48 hrs by sulforhodamine B assay; conditions: RXF 393, 48 h
Outline: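 Run in the NCI 60-cell-line protocol, with 2-day drug exposure and sulforhodamine B read-out. Dose-response testing used five 10-fold dilutions starting from a high concentration of 100 µM.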

M14 = experiment: Growth inhibition of human M14 cells incubated for 48 hrs by sulforhodamine B assay; conditions: M14, 48 h; outline: as §2
[17] = read-out: pLC50 (the source's name) (converted)

CC(C)[C@@]12C[C@@H](NC(=O)CF)[C@@](C)(O1)[C@@H]1CC[C@@H](C)[C@H]1[C@@H]2OC(=O)/C=C/c1ccccc1
growth at 10 µM (SK-MEL-5): 110% | growth at 10 µM (NCI-H522): 103% | growth at 10 µM (MCF7 [1]): 106% | growth at 10 µM (NCI/ADR-RES): 98.5% | growth at 10 µM (A549): 94.4% | growth at 10 µM [2]: 84% | growth at 10 µM (K562): 106% | growth at 10 µM (ACHN [3]): 105% | growth at 10 µM [4]: 103% | growth at 10 µM [5]: 80.9% | growth at 10 µM (786-0): 97.3% | growth at 10 µM [6]: 87.9% | growth at 10 µM [7]: 103% | growth at 10 µM [8]: 111% | growth at 10 µM [9]: 103% | growth at 10 µM (KM12): 104%

CC(C)[C@@]12C[C@@H](NC(=O)CO)[C@@](C)(O1)[C@@H]1CC[C@@H](C)[C@H]1[C@@H]2OC(=O)/C=C/C1CCCCC1
GI50 (MDA-MB-435): > 44.7 µM | LC50 (MDA-MB-435): > 44.7 µM | TGI (MDA-MB-435; read-out: pTGI (converted)): > 44.7 µM | GI50 [10]: > 44.7 µM | LC50 [10]: > 44.7 µM | TGI ([10]; read-out: pTGI (converted)): > 44.7 µM | GI50 (MCF7 [11]): > 44.7 µM | CC50 (MCF7 [11]; [17]): > 44.7 µM | TGI (MCF7 [11]; read-out: pTGI (converted)): > 44.7 µM | growth at 10 µM (SK-MEL-5): 99.3% | growth at 10 µM (NCI-H522): 88.8% | growth at 10 µM (MDA-MB-468): 97.5% | growth at 10 µM (MCF7 [1]): 94% | growth at 10 µM (NCI/ADR-RES): 94.8% | growth at 10 µM (A549): 92% | GI50 [12]: > 44.7 µM | LC50 (concentration killing 50% of cells) [12]: > 44.7 µM | TGI ([12]; read-out: pTGI (converted)): > 44.7 µM | growth at 10 µM [2]: 106% | GI50 (MDA-MB-231): > 44.7 µM | CC50 (MDA-MB-231; [17]): > 44.7 µM | TGI (MDA-MB-231; read-out: pTGI (converted)): > 44.7 µM | growth at 10 µM (K562): 96.5% | GI50 [13]: > 44.7 µM | LC50 [13]: > 44.7 µM | TGI ([13]; read-out: pTGI (converted)): > 44.7 µM | growth at 10 µM (ACHN [3]): 99.9% | growth at 10 µM [4]: 102% | growth at 10 µM [5]: 88.7% | growth at 10 µM (786-0): 100% | GI50 (U-251): > 44.7 µM | LC50 (concentration giving 50% net cell kill) (U-251): > 44.7 µM | TGI (U-251; read-out: pTGI (converted)): > 44.7 µM | growth at 10 µM [6]: 86.1% | GI50 [14]: > 44.7 µM | LC50 [14]: > 44.7 µM | TGI ([14]; read-out: pTGI (converted)): > 44.7 µM | GI50 (ACHN [15]): 17 µM | LC50 (concentration killing 50% of cells) (ACHN [15]): > 44.7 µM | TGI (ACHN [15]; read-out: pTGI (converted)): > 44.7 µM | GI50 (SK-MEL-2): > 44.7 µM | LC50 (SK-MEL-2): > 44.7 µM | TGI (SK-MEL-2; read-out: pTGI (converted)): > 44.7 µM | GI50 [16]: 13.8 µM | CC50 [16, 17]: > 44.7 µM | TGI ([16]; read-out: pTGI (converted)): > 44.7 µM | GI50 (M14): > 44.7 µM | LC50 (M14): > 44.7 µM | TGI (M14; read-out: pTGI (converted)): > 44.7 µM | growth at 10 µM [7]: 113% | growth at 10 µM [8]: 109% | growth at 10 µM [9]: 103% | growth at 10 µM (KM12): 104%
